Experiment [1] has as its system REH. The experiment in a line: Cytotoxicity against human REH cells after 72 hrs by MTT assay. Type of experiment: functional, cell-based. The procedure, abridged: (§1)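 Log-phase cells (1 × 10⁴/well) were plated in triplicate in RPMI 1640 with 10% heat-inactivated FBS and penicillin/streptomycin, at 37 °C in 5% CO2. Cells were treated with 10, 100 or 250 µM compound and harvested at 48 and 72 h. MTT (5 mg/ml) was added at 37 °C, formazan was dissolved in DMF/SDS detergent, and A570 was read minus a medium blank. Viability is expressed as % of DMSO vehicle, and IC50 was estimated at 72 h.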

In experiment [2] the test system is REH. The experiment in a line: Cytotoxicity against human REH cells at >= 100 uM after 48 to 72 hrs by MTT assay. Type of experiment: functional, cell-based. The procedure, abridged:
as §1

Experiment [3] deals with K562. The experiment in a line: Cytotoxicity against human K562 cells at >= 100 uM after 48 to 72 hrs by MTT assay. Type of experiment: functional, cell-based. The procedure, abridged:
as §1

Experiment [4] relates to K562. The experiment in a line: Cytotoxicity against human K562 cells after 72 hrs by MTT assay. Type of experiment: functional, cell-based. The conditions noted are these: K562, 72 h. An outline of the steps:
as §1

Experiment [5] relates to K562. Briefly: Cell cycle arrest in human K562 cells assessed as accumulation at G0/G1 phase after 48 hrs by PI staining based flow cytometry. Type of experiment: functional. The procedure, abridged: (§2)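 K562 cells, 0.75 × 10⁵ cells/ml, incubated at 37 °C with 10, 50 and 100 µM compound for 48 h, with a DMSO vehicle control. Cells were washed, fixed in 70% ethanol, RNase A treated, and stained with propidium iodide for half an hour before flow cytometry. At least 10,000 cells were acquired per sample, and G0/G1 (subG1), G1, S and G2/M fractions were read from the DNA histograms.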

Experiment [6] relates to K562. The experiment in a line: Cell cycle arrest in human K562 cells assessed as decline of G2/M phase after 48 hrs by PI staining based flow cytometry. Format: functional. An outline of the steps:
as §2

For experiment [7], the system named is K562. Briefly: Induction of apoptosis in human K562 cells assessed as chromosomal DNA fragmentation at 100 uM after 72 hrs by agarose gel electrophoresis. Format: functional, cell-based. An outline of the steps: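 K562 cells were cultured with 10, 50 or 100 µM compound for 72 h, with a DMSO lane as control. Genomic DNA was extracted, resuspended in TE buffer, and run on a 1% agarose gel at 30 V for 6 h. Laddering or smearing was viewed by ethidium bromide staining.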

The subject of experiment [8] is K562. The experiment in a line: Cell cycle arrest in human K562 cells assessed as change in cell cycle pattern after 48 hrs by PI staining based flow cytometry. Format: functional. The procedure, abridged: as §2
The subject of experiment [9] is K562. The experiment in a line: Cell cycle arrest in human K562 cells assessed as decline of G1 phase after 48 hrs by PI staining based flow cytometry. Format: functional. An outline of the steps: as §2

pIC50: −log10 of the molar value. The source made the active and inactive calls. The calls are words filed in the database; no cut-off is given here. Some results are limits rather than exact numbers.

With `O=C(CN1C(=O)/C(=C/c2ccc(-c3ccc(Cl)cc3)o2)SC1=S)NCc1ccc(Br)cc1`, the pIC50 with REH [1] is 4.12; in the experiment with K562 [4], 4.17. For the same molecule, the result with REH [2] and with K562 [3] was Active.
Turning to `O=C(CN1C(=O)/C(=C/c2ccc(-c3ccc(Cl)cc3)o2)SC1=S)NCc1ccccc1Cl`, the pIC50 in the experiment with REH [1] is 4.15; in the experiment with K562 [4], 4.19. For the same molecule, the result in the experiment with REH [2] and in the experiment on K562 [3] was Active.
For the molecule `O=C(CN1C(=O)/C(=C/c2ccc(-c3ccc(Cl)cc3)o2)SC1=S)NCc1ccc(C(F)(F)F)cc1`, the pIC50 in the experiment on REH [1] was 3.77; in the experiment on K562 [4], 3.81.
Consider `O=C(CN1C(=O)/C(=C/c2ccc(-c3ccc(Cl)cc3)o2)SC1=S)NCc1ccc(F)cc1`, for which the pIC50 in the experiment on REH [1] is 3.78; with K562 [4] it was 3.82.
`N#Cc1cc(NC(=O)CN2C(=O)/C(=C/c3ccc(-c4ccc(Cl)cc4)o3)SC2=S)ccc1C(F)(F)F`: the pIC50 in the experiment on REH [1] and in the experiment with K562 [4] was below 3.60 each time.
For the molecule `N#Cc1ccc(NC(=O)CN2C(=O)/C(=C/c3ccc(-c4ccc(Cl)cc4)o3)SC2=S)cc1`, the pIC50 with REH [1] was 4.05; in the experiment on K562 [4], 4.07.
With `COc1ccc(CNC(=O)CN2C(=O)/C(=C/c3ccc(-c4ccc(Cl)cc4)o3)SC2=S)cc1`, the result in the experiment on K562 [5], with K562 [6], in the experiment on K562 [7], with REH [2], in the experiment with K562 [3] and in the experiment with K562 [9] was Active. For the same molecule, the pIC50 with REH [1] is 4.36; in the experiment with K562 [4] it was 4.40. The Activity result in the experiment with K562 [8] was “Dose-dependent effect”.
Regarding `CCCCCCNC(=O)CN1C(=O)/C(=C/c2ccc(-c3ccc(Cl)cc3)o2)SC1=S`, the negative logarithm of the IC50 (pIC50) with REH [1] was 4.26; in the experiment with K562 [4], 4.30. For the same molecule, the outcome in the experiment on REH [2] and in the experiment on K562 [3] was Active.
For `O=C(CN1C(=O)/C(=C/c2ccc(-c3ccc(Cl)cc3)o2)SC1=S)Nc1nnn[nH]1`, the pIC50 in the experiment with REH [1] was 4.30; with K562 [4], 4.28. The outcome in the experiment on REH [2] and in the experiment on K562 [3] was Active.
Take `Cc1cccc(CNC(=O)CN2C(=O)/C(=C/c3ccc(-c4ccc(Cl)cc4)o3)SC2=S)c1`: the outcome in the experiment on K562 [5], in the experiment on K562 [6], with REH [2], with K562 [3] and in the experiment on K562 [9] was Active. In addition, the figures for the pIC50 in the experiment on REH [1] and in the experiment on K562 [4] were 4.28 and 4.32, respectively. In the experiment with K562 [8], the Activity entry was “Dose-dependent effect”.
On to `Cc1ccc(CNC(=O)CN2C(=O)/C(=C/c3ccc(-c4ccc(Cl)cc4)o3)SC2=S)cc1`, for which the pIC50 with REH [1] and with K562 [4] was 4.35 each time. Further, the outcome with REH [2] and in the experiment on K562 [3] was Active.
